Measurements as given in paper PMC5912934 (ChemMedChem, 2017).

Assays:
[1] = tested on: MOLM-14 acute monocytic leukemia cells; test: IC50 proliferation assay; format: cell-based; conditions: Homo sapiens, MOLM-14, 72 h, read-out: MOLM14 cancer cell line activity (IC50)
Method in brief: (§1)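 Cells were grown at 37 °C in 5% CO2 in RPMI 1640 or DMEM with 10% heat-inactivated FBS and 1% glutamine, then seeded in 96-well plates the afternoon before treatment. About 18 h later, the test compound was semi-serially diluted in DMSO, then in growth medium, and added. After 72 h, WST-1 was added and plates were read after a further 4 h at 37 °C. Assays were run in triplicate.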

[2] = tested on: A549 adenocarcinomic human alveolar basal epithelial cells; test: IC50 proliferation assay; format: cell-based; conditions: A549, 72 h, read-out: A549 cancer cell line activity (IC50)
Method in brief: as §1

HeLa cells = conditions: read-out: IC50 against HeLa cells; cited from earlier work
[3] = tested on: various cancer cell lines; test: Cancer cell line screening, all cell lines together; format: cell-based, human; conditions: for IC50: Homo sapiens, read-out: IC50 in cancer cell lines, lowest value
[4] = Aqueous benchtop stability in phosphate buffer; format: physicochemical; conditions: 25 μg/mL, pH 5.0, 7.0 and 7.5, room temperature, up to 24 hours
Method in brief: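 Test compound at 1 mg/mL in anhydrous DMSO (stock) was spiked into phosphate buffer at 25 μg/mL, at pH 5.0, 7.0 and 7.5, and stirred at room temperature. Aliquots were taken at 0, 0.25, 0.5, 1, 4, 8 and 24 h and checked by TLC against a verified standard. Aliquots were then extracted twice with chloroform, and the residue was examined by 1H NMR to confirm the TLC findings.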

female nude mice = test: Maximum tolerated dose assay; format: in vivo
Stability in human serum = format: in vitro ADME; conditions: pooled human serum, up to 24 hours
Method in brief: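 The test compound came from a 1 mg/mL anhydrous DMSO stock and was incubated in pooled human serum […]. It followed the same workflow as the buffer test. Timed aliquots were taken up to 24 h and compared by TLC against a verified standard. Aliquots were then extracted with two chloroform portions, the solvent was removed, and the residue was analysed by 1H NMR to verify TLC.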

γ-H2Ax in MOLM-14 cells = test: Gamma-H2Ax DNA damage assay in MOLM-14 cells; format: cell-based, human; conditions: MOLM-14 cells grown in 0.5 and 4 μM for 24 hours
Method in brief: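 MOLM-14 cells were seeded the evening before at 1×10^5 cells/mL in RPMI 1640/10% FBS. Controls were DMSO and 6.0 Gy gamma irradiation (collected after 1 h); treated cells were collected after 24 h. Cells were washed in PBS/2% serum, cytospun at 1.5×10^5 cells/slide, fixed 15 min in 4% PFA, permeabilised (Triton X-100 buffer), and blocked overnight in 10% FBS/PBS/0.1% Triton. Staining used anti-γ-H2Ax plus DyLight anti-mouse secondary with DAPI mount; slides were examined by fluorescence microscopy.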

Mouse plasma stability = format: in vitro ADME
Method in brief: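 Mouse plasma was spiked with 500 ng/mL prodrug and assayed for both prodrug and parent at 0, 5, 15, 30, 45, 60 and 90 min. Conversion was expressed as analyte counts to avoid differences between the two standard curves.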

[5] = Mouse model pharmacokinetic study; conditions: in vivo, 10 mg/kg
Method in brief: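 Mouse plasma was analysed by a validated LC/MS/MS assay. Proteins were precipitated with an equal volume of acetonitrile after adding an internal standard (a related analogue, final 1000 ng/mL), then vortexed 10 min and centrifuged at 14,000 rpm. Standard ranges were 1–1,000 ng/mL for parent and 10–10,000 ng/mL for prodrug. Separation used a C18 column with a 0.1% formic acid/acetonitrile gradient at 1 mL/min. Detection was positive electrospray on a triple quadrupole.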

[6] = Aqueous benchtop stability at CCPC; format: physicochemical; conditions: LC/MS; for deviation of recovered from expected concentration in aqueous solution: 5-500 ng/mL in 1:1 acetonitrile/Millipore H2O
Method in brief: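 Prodrug and its parent were spiked at 5, 12.5, 25, 50, 125, 250 and 500 ng/mL into 1:1 acetonitrile/Millipore water. Both analytes were measured by LC/MS. Concentrations were quantified against a previously constructed calibration curve at the same concentrations.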

For Clc1nc(Cl)c2[nH]ccc2n1 [Compound 5, 2,4-Dichloro-5H-pyrrolo[3,2-d]pyrimidine], the IC50 [1] is given as 9.5 ± 3.1 µM, the IC50 [2] is given as 14.5 ± 3.5 µM and the IC50 (HeLa cells) is given as 19 ± 3 µM. The IC50 [3] was ≥ 0.014 µM.

For Clc1nc(Cl)c2[nH]cc(Br)c2n1 [Compound 6, 7-Bromo-2,4-dichloro-5H-pyrrolo[3,2-d]pyrimidine], the “aqueous stability in phosphate buffer” value [4] was “stable”, the “toxicity relative to 7” value (female nude mice; female, nude, mouse, in vivo) was 2 fold and the “stability in human serum” value (Stability in human serum) was “stable”. For the same molecule, the IC50 (HeLa cells) was 0.92 ± 0.04 µM and the IC50 [3] was ≥ 0.014 µM.

In the case of Clc1nc(Cl)c2[nH]cc(I)c2n1 [Compound 7, 2,4-Dichloro-7-iodo-5H-pyrrolo[3,2-d]pyrimidine], the “aqueous stability in phosphate buffer” value [4] is reported as “stable”, the “DNA damage (γ-H2Ax staining)” value (γ-H2Ax in MOLM-14 cells) is reported as “significant DNA damage” and the “deviation in plasma over the time frame investigated” value (Mouse plasma stability; mouse plasma, 0-90 minutes) is reported as 5.7%. The stability in plasma (Mouse plasma stability; mouse plasma, time frame investigated (0-90 minutes)) was “excellent stability”, the “stability in human serum” value (Stability in human serum) was “stable” and the “time to little to no detection of the compound in mouse plasma” value [5] was ≤ 70 min. For the same molecule, the “deviation of recovered from expected concentration in aqueous solution” value [6] was ≤ 5.7% and the IC50 [3] was ≥ 0.014 µM.

For Clc1nc(Cl)c2c(n1)c(I)cn2COCc1ccccc1 [Compound 8, 5-((Benzyloxy)methyl)-2,4-dichloro-7-iodo-pyrrolo[3,2-d]pyrimidine], the “decrease of activity compared to the parent” value ([3]; fold, versus parent 7, Table 1 cell lines) was “ten-fold”.

In the case of Cc1ccc(S(=O)(=O)n2cc(I)c3nc(Cl)nc(Cl)c32)cc1 [Compound 9, 2,4-Dichloro-7-iodo-5-tosyl-pyrrolo[3,2-d]pyrimidine], the “aqueous stability in phosphate buffer” value [4] is reported as “stable”, the “increase in maximum tolerated dose compared to parent compound 7” value (female nude mice; fold, versus 7) is reported as “four-fold” and the “time to undetectable in biological media” value (Mouse plasma stability; biological media (Figure 4, mouse plasma)) is reported as ≤ 1 hour. The “conversion of 9 to 7 in mouse plasma” value (Mouse plasma stability; mouse plasma spiked with 500 ng/mL, 0-90 minutes) was “Significant conversion”, the “hydrolysis of 9 to 7 in aqueous solution” value ([6]; 1:1 acetonitrile/Millipore H2O) was “no observed hydrolysis” and the “deviation of recovered from expected concentration in aqueous solution” value [6] was 15.8%.
